≈ marks a conversion by molar mass, not a printed value.
Tests used:
[1] = Cytotoxicity against african green monkey Vero cells after 72 hrs by MTT assay; type: cell-based; conditions: chlorocebus sabaeus
How it was run: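 Vero cells were kept in Minimum Essential Medium with Earle's salts plus 10% fetal bovine serum at 37 °C under 5% CO₂. Cells were seeded at 1 × 10⁴ per well and allowed to recover 24 h. Medium was then replaced with assay medium containing compound or no drug, and cells were exposed for 72 h. CC₅₀ is the 50% cellular cytotoxic concentration.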

[2] = tested on: Staphylococcus epidermidis; assay: Antibacterial activity against methicillin-resistant Staphylococcus epidermidis 09-4 after 18 to 24 hrs by NCCLS M100-S11 two fold serial dilution method; type: functional
How it was run: (§1)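 Two-fold serial dilution in agar medium. MIC read as the lowest concentration giving complete inhibition of bacterial growth after incubation at 35 °C for 18–24 h.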

Pseudomonas aeruginosa [3] = assay: Antibacterial activity against Pseudomonas aeruginosa 09-33 after 18 to 24 hrs by NCCLS M100-S11 two fold serial dilution method; type: functional
Klebsiella pneumoniae [4] = assay: Antibacterial activity against Klebsiella pneumoniae 09-23 after 18 to 24 hrs by NCCLS M100-S11 two fold serial dilution method; type: functional
Escherichia coli [5] = assay: Antibacterial activity against Escherichia coli 08-22 after 18 to 24 hrs by NCCLS M100-S11 two fold serial dilution method; type: functional
Pseudomonas aeruginosa [6] = assay: Antibacterial activity against Pseudomonas aeruginosa ATCC 27853 after 18 to 24 hrs by NCCLS M100-S11 two fold serial dilution method; type: functional
Streptococcus pneumoniae [7] = assay: Antibacterial activity against Streptococcus pneumoniae 08-2 after 18 to 24 hrs by NCCLS M100-S11 two fold serial dilution method; type: functional
Enterococcus faecalis [8] = assay: Antibacterial activity against Enterococcus faecalis 08-12 after 18 to 24 hrs by NCCLS M100-S11 two fold serial dilution method; type: functional
[9] = tested on: Staphylococcus epidermidis; assay: Antibacterial activity against methicillin-sensitive Staphylococcus epidermidis 09-6 after 18 to 24 hrs by NCCLS M100-S11 two fold serial dilution method; type: functional; how it was run: as §1
Klebsiella pneumoniae [10] = assay: Antibacterial activity against Klebsiella pneumoniae 09-22 after 18 to 24 hrs by NCCLS M100-S11 two fold serial dilution method; type: functional
[11] = tested on: Staphylococcus epidermidis; assay: Antibacterial activity against methicillin-sensitive Staphylococcus epidermidis 09-3 after 18 to 24 hrs by NCCLS M100-S11 two fold serial dilution method; type: functional; how it was run: as §1
Pseudomonas aeruginosa [12] = assay: Antibacterial activity against Pseudomonas aeruginosa 09-34 after 18 to 24 hrs by NCCLS M100-S11 two fold serial dilution method; type: functional
Staphylococcus aureus [13] = assay: Antibacterial activity against Staphylococcus aureus ATCC 25923 after 18 to 24 hrs by NCCLS M100-S11 two fold serial dilution method; type: functional; conditions: ATCC25923
Escherichia coli [14] = assay: Antibacterial activity against Escherichia coli 08-21 after 18 to 24 hrs by NCCLS M100-S11 two fold serial dilution method; type: functional
Staphylococcus aureus [15] = assay: Antibacterial activity against methicillin-resistant Staphylococcus aureus 08-1 after 18 to 24 hrs by NCCLS M100-S11 two fold serial dilution method; type: functional; how it was run: as §1
Pseudomonas aeruginosa [16] = assay: Antibacterial activity against Pseudomonas aeruginosa 09-32 after 18 to 24 hrs by NCCLS M100-S11 two fold serial dilution method; type: functional
Enterococcus faecium [17] = assay: Antibacterial activity against Enterococcus faecium 08-7 after 18 to 24 hrs by NCCLS M100-S11 two fold serial dilution method; type: functional
Enterococcus faecalis [18] = assay: Antibacterial activity against Enterococcus faecalis 08-10 after 18 to 24 hrs by NCCLS M100-S11 two fold serial dilution method; type: functional
Escherichia coli [19] = assay: Antibacterial activity against Escherichia coli ATCC 25922 after 18 to 24 hrs by NCCLS M100-S11 two fold serial dilution method; type: functional; conditions: ATCC25922
Streptococcus pneumoniae [20] = assay: Antibacterial activity against Streptococcus pneumoniae 08-4 after 18 to 24 hrs by NCCLS M100-S11 two fold serial dilution method; type: functional
Enterococcus faecium [21] = assay: Antibacterial activity against Enterococcus faecium 08-2 after 18 to 24 hrs by NCCLS M100-S11 two fold serial dilution method; type: functional
Staphylococcus aureus [22] = assay: Antibacterial activity against methicillin-sensitive Staphylococcus aureus 08-1 after 18 to 24 hrs by NCCLS M100-S11 two fold serial dilution method; type: functional
Pseudomonas aeruginosa [23] = assay: Ratio of levofloxacin MIC to compound MIC for Pseudomonas aeruginosa 09-32; type: functional
Pseudomonas aeruginosa [24] = assay: Ratio of levofloxacin MIC to compound MIC for Pseudomonas aeruginosa 09-34; type: functional
Pseudomonas aeruginosa [25] = assay: Ratio of levofloxacin MIC to compound MIC for Pseudomonas aeruginosa ATCC 27853; type: functional
Pseudomonas aeruginosa [26] = assay: Ratio of levofloxacin MIC to compound MIC for Pseudomonas aeruginosa 09-33; type: functional

Row | Compound | CC50 at 72 h [1] [µg/mL] | MIC [2] [µg/mL] | MIC (Pseudomonas aeruginosa [3]) [µg/mL] | MIC (Klebsiella pneumoniae [4]) [µg/mL] | MIC (Escherichia coli [5]) [µg/mL] | MIC (Pseudomonas aeruginosa [6]) [µg/mL] | MIC (Streptococcus pneumoniae [7]) [µg/mL] | MIC (Enterococcus faecalis [8]) [µg/mL] | MIC [9] [µg/mL] | MIC (Klebsiella pneumoniae [10]) [µg/mL] | MIC [11] [µg/mL] | MIC (Pseudomonas aeruginosa [12]) [µg/mL] | MIC (Staphylococcus aureus [13]) [µg/mL] | MIC (Escherichia coli [14]) [µg/mL] | MIC (Staphylococcus aureus [15]) [µg/mL] | MIC (Pseudomonas aeruginosa [16]) [µg/mL] | MIC (Enterococcus faecium [17]) [µg/mL] | MIC (Enterococcus faecalis [18]) [µg/mL] | MIC (Escherichia coli [19]) [µg/mL] | MIC (Streptococcus pneumoniae [20]) [µg/mL] | further results
1 | COc1c(N2CCN(O)C(C)C2)c(F)cc2c(=O)c(C(=O)O)cn(C3CC3)c12 (stereo not drawn) | 19.7 (≈ 50.3 µM) | 0.25 (≈ 0.639 µM) | 32 (≈ 81.8 µM) | 16 (≈ 40.9 µM) | 16 (≈ 40.9 µM) | 4 (≈ 10.2 µM) | 16 (≈ 40.9 µM) | 16 (≈ 40.9 µM) | 0.25 (≈ 0.639 µM) | 2 (≈ 5.11 µM) | 0.25 (≈ 0.639 µM) | 4 (≈ 10.2 µM) | 0.125 (≈ 0.319 µM) | 16 (≈ 40.9 µM) | 0.25 (≈ 0.639 µM) | 2 (≈ 5.11 µM) | 16 (≈ 40.9 µM) | 16 (≈ 40.9 µM) | 4 (≈ 10.2 µM) | 2 (≈ 5.11 µM) | MIC (Enterococcus faecium [21]): 16 µg/mL (≈ 40.9 µM); MIC (Staphylococcus aureus [22]): 0.25 µg/mL (≈ 0.639 µM)
2 | COc1c(N2CCN(CC/C(C)=N/Nc3ccccc3)C(C)C2)c(F)cc2c(=O)c(C(=O)O)cn(C3CC3)c12 (stereo not drawn) | 62.5 (≈ 117 µM) | 0.06 (≈ 0.112 µM) | 0.5 (≈ 0.933 µM) | 1 (≈ 1.87 µM) | 1 (≈ 1.87 µM) | 0.5 (≈ 0.933 µM) | 0.5 (≈ 0.933 µM) | 1 (≈ 1.87 µM) | 0.25 (≈ 0.467 µM) | 0.5 (≈ 0.933 µM) | 0.06 (≈ 0.112 µM) | 0.25 (≈ 0.467 µM) | 0.06 (≈ 0.112 µM) | 1 (≈ 1.87 µM) | 0.25 (≈ 0.467 µM) | 0.5 (≈ 0.933 µM) | 0.5 (≈ 0.933 µM) | 0.5 (≈ 0.933 µM) | 0.25 (≈ 0.467 µM) | 0.25 (≈ 0.467 µM) | Ratio (Pseudomonas aeruginosa [23]): 2; Ratio (Pseudomonas aeruginosa [24]): 2; Ratio (Pseudomonas aeruginosa [25]): 2; Ratio (Pseudomonas aeruginosa [26]): 2; MIC (Enterococcus faecium [21]): 0.5 µg/mL (≈ 0.933 µM); MIC (Staphylococcus aureus [22]): 0.125 µg/mL (≈ 0.233 µM)
3 | CCOC(=O)CN1CCN(c2c(F)cc3c(=O)c(C(=O)O)cn(C4CC4)c3c2OC)CC1C (stereo not drawn) | 1000 (≈ 2170 µM) | 4 (≈ 8.67 µM) | > 128 | > 128 | > 128 | 128 (≈ 277 µM) | > 128 | > 128 | 4 (≈ 8.67 µM) | > 128 | 4 (≈ 8.67 µM) | > 128 | 4 (≈ 8.67 µM) | > 128 | > 128 | > 128 | > 128 | > 128 | 128 (≈ 277 µM) | 4 (≈ 8.67 µM) | MIC (Enterococcus faecium [21]): > 128 µg/mL; MIC (Staphylococcus aureus [22]): 4 µg/mL (≈ 8.67 µM)
4 | COc1c(N2CCN(CC/C(C)=N/O)C(C)C2)c(F)cc2c(=O)c(C(=O)O)cn(C3CC3)c12 (stereo not drawn) | 44.2 (≈ 96 µM) | 0.25 (≈ 0.543 µM) | > 128 | 8 (≈ 17.4 µM) | 64 (≈ 139 µM) | 8 (≈ 17.4 µM) | 32 (≈ 69.5 µM) | > 128 | 0.25 (≈ 0.543 µM) | 64 (≈ 139 µM) | 0.25 (≈ 0.543 µM) | 8 (≈ 17.4 µM) | 2 (≈ 4.34 µM) | 64 (≈ 139 µM) | 32 (≈ 69.5 µM) | 4 (≈ 8.69 µM) | 64 (≈ 139 µM) | > 128 | 16 (≈ 34.7 µM) | 4 (≈ 8.69 µM) | MIC (Enterococcus faecium [21]): 64 µg/mL (≈ 139 µM); MIC (Staphylococcus aureus [22]): 32 µg/mL (≈ 69.5 µM)
5 | COc1c(N2CCN(C/C(C)=N/NC(=O)c3ccncc3)C(C)C2)c(F)cc2c(=O)c(C(=O)O)cn(C3CC3)c12 (stereo not drawn) | 250 (≈ 454 µM) | 2 (≈ 3.63 µM) | 128 (≈ 232 µM) | 32 (≈ 58.1 µM) | 64 (≈ 116 µM) | 4 (≈ 7.26 µM) | 32 (≈ 58.1 µM) | 128 (≈ 232 µM) | 0.25 (≈ 0.454 µM) | 16 (≈ 29.1 µM) | 0.25 (≈ 0.454 µM) | 32 (≈ 58.1 µM) | 2 (≈ 3.63 µM) | 128 (≈ 232 µM) | 32 (≈ 58.1 µM) | 4 (≈ 7.26 µM) | 64 (≈ 116 µM) | 128 (≈ 232 µM) | 16 (≈ 29.1 µM) | 4 (≈ 7.26 µM) | MIC (Enterococcus faecium [21]): 64 µg/mL (≈ 116 µM); MIC (Staphylococcus aureus [22]): 2 µg/mL (≈ 3.63 µM)
6 | COc1c(N2CCN(C/C(C)=N/NC(N)=O)C(C)C2)c(F)cc2c(=O)c(C(=O)O)cn(C3CC3)c12 (stereo not drawn) | 500 (≈ 1020 µM) | 2 (≈ 4.09 µM) | > 128 | > 128 | > 128 | > 128 | 64 (≈ 131 µM) | > 128 | 1 (≈ 2.05 µM) | > 128 | 2 (≈ 4.09 µM) | > 128 | 4 (≈ 8.19 µM) | > 128 | 2 (≈ 4.09 µM) | 64 (≈ 131 µM) | > 128 | > 128 | > 128 | 2 (≈ 4.09 µM) | MIC (Enterococcus faecium [21]): > 128 µg/mL; MIC (Staphylococcus aureus [22]): > 128 µg/mL
7 | COc1c(N2CCN(CC(C)=O)C(C)C2)c(F)cc2c(=O)c(C(=O)O)cn(C3CC3)c12 (stereo not drawn) | 500 (≈ 1160 µM) | 2 (≈ 4.64 µM) | 128 (≈ 297 µM) | 2 (≈ 4.64 µM) | 32 (≈ 74.2 µM) | 8 (≈ 18.5 µM) | 32 (≈ 74.2 µM) | 128 (≈ 297 µM) | 0.25 (≈ 0.579 µM) | 16 (≈ 37.1 µM) | 0.25 (≈ 0.579 µM) | 16 (≈ 37.1 µM) | 0.25 (≈ 0.579 µM) | 128 (≈ 297 µM) | 16 (≈ 37.1 µM) | 2 (≈ 4.64 µM) | 32 (≈ 74.2 µM) | 32 (≈ 74.2 µM) | 8 (≈ 18.5 µM) | 2 (≈ 4.64 µM) | MIC (Enterococcus faecium [21]): 32 µg/mL (≈ 74.2 µM); MIC (Staphylococcus aureus [22]): 1 µg/mL (≈ 2.32 µM)
